Experimental data taken from ChEMBL document CHEMBL3865819, “Myrsinane, Premyrsinane, and Cyclomyrsinane Diterpenes from Euphorbia falcata as Potassium Ion Channel Inhibitors with Selective G Protein-Activated Inwardly Rectifying Ion Channel (GIRK) Blocking Effects” (J Nat Prod, 2016).

Tests used:
Format in all cases: cell-based
[1] = biological target: T1, Kir3.1/Kir3.4 (Homo sapiens) (UniProt P48549+P48544); assay: Inhibition of GTPgammaS-induced activation of GIRK1/4 (unknown origin) expressed in HEK293 cells assessed as decrease in channel current at 1 uM after 2 mins at -40 mV holding potential by automated patch-clamp electrophysiology assay
Method in brief: (§1)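 Whole-cell automated planar patch clamp on HEK-293 cells stably expressing GIRK1/4 (Kir3.1/3.4). Internal solution carries 0.9 mM GTPγS to activate channels; bath switched from 4 mM K+ to high-K+ (25 mM KCl) external, pH 7.4. Step to 60 mV, ramp to −140 mV, 100 ms at −140 mV, ~0.1 Hz; inward current read at −140 mV. After 3 min control, 1 then 10 μM for ~2 min each; K+-free solution baseline; two to three cells.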

hERG (KCNH2) [2] = biological target: T2, hERG (KCNH2) (Homo sapiens, UniProt Q12809); assay: Inhibition of human ERG expressed in HEK293 cells assessed as decrease in channel current at 10 uM after 3 mins at -80 mV holding potential by automated patch-clamp electrophysiology assay; conditions: HEK293 cells that express hERG
Method in brief: (§2)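 HEK-293 cells stably transfected with hERG (Kv11.1), whole-cell automated planar patch clamp. External solution 4 mM KCl, pH 7.4; internal KCl/KF/EGTA, pH 7.2. Protocol: 100 ms −40 mV reference step, 3 s at 20 mV, then 1 s at −40 mV for the outward tail current. After control, 3, 10, 30 μM cumulative, ~3 min each; amitriptyline 10 μM reference, then wash-out; two or three cells; DMSO ≤0.3% final.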

hERG (KCNH2) [3] = biological target: T2, hERG (KCNH2); assay: Inhibition of human ERG expressed in HEK293 cells assessed as decrease in channel current at 30 uM after 3 mins at -80 mV holding potential by automated patch-clamp electrophysiology assay; conditions: HEK293 cells that express hERG; method in brief: as §2
hERG (KCNH2) [4] = biological target: T2, hERG (KCNH2); assay: Inhibition of human ERG expressed in HEK293 cells assessed as decrease in channel current at 3 uM after 3 mins at -80 mV holding potential by automated patch-clamp electrophysiology assay; conditions: HEK293 cells that express hERG; method in brief: as §2
[5] = biological target: T1, Kir3.1/Kir3.4 (Homo sapiens); assay: Inhibition of GTPgammaS-induced activation of GIRK1/4 (unknown origin) expressed in HEK293 cells assessed as decrease in channel current at 10 uM after 2 mins at -40 mV holding potential by automated patch-clamp electrophysiology assay; method in brief: as §1

T2 sequence (Q12809 whole entry): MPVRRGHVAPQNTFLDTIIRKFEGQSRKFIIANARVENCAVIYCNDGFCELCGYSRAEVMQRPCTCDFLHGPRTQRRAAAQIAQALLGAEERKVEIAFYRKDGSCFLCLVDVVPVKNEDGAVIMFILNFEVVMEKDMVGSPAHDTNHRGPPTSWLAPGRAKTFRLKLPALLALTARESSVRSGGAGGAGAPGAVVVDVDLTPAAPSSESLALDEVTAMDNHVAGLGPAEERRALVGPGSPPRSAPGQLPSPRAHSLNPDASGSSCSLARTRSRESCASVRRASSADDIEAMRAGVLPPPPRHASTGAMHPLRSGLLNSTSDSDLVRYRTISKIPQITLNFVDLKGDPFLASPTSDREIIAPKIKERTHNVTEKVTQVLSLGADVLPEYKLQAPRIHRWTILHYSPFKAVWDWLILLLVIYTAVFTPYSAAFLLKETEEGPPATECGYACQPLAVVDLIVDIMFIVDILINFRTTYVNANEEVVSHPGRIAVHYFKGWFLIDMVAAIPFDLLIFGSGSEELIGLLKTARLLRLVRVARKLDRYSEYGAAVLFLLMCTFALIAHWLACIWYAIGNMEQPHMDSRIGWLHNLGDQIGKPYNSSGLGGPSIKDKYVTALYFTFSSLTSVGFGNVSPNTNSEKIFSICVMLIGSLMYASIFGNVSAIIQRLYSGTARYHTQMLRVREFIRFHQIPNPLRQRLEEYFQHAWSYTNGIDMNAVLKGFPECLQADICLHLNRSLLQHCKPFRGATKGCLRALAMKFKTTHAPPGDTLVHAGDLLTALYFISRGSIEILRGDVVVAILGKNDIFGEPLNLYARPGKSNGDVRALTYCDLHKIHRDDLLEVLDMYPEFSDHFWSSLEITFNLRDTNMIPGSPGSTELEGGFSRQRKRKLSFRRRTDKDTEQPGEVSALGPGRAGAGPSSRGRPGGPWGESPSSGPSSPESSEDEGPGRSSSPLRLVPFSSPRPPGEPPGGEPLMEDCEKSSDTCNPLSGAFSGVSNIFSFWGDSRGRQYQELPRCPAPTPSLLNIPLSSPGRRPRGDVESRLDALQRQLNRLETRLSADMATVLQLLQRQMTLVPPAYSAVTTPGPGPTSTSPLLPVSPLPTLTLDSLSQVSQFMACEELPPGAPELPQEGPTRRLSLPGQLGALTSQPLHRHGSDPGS

| SMILES | inhibition [1] | inhibition at 0.05 h, 10 µM (hERG (KCNH2) [2]) | inhibition at 0.05 h, 30 µM (hERG (KCNH2) [3]) | inhibition at 0.05 h, 3 µM (hERG (KCNH2) [4]) | inhibition [5] |
| --- | --- | --- | --- | --- | --- |
| CCC(=O)O[C@@H]1[C@@H]2[C@@H](OC(C)=O)[C@@]34CO[C@@](C)([C@H](OC(C)=O)[C@@]2(OC(C)=O)C[C@]1(C)OC(=O)c1cccnc1)[C@@H]3[C@@H]1[C@@H](C[C@]1(C)OC(C)=O)[C@@H](OC(=O)C(C)C)C4=O | 35% | 22% | 42% | 11% | 65% |
| CCC(=O)O[C@@H]1[C@@H]2[C@@H](OC(C)=O)[C@@]34CO[C@@](C)([C@H](OC(C)=O)[C@@]2(OC(C)=O)C[C@H]1C)[C@@H]3[C@@H]1[C@@H](C[C@]1(C)OC(C)=O)[C@@H](OC(=O)C(C)C)C4=O | 30% | 23% | 33% | 0% | 70% |
| CC(=O)O[C@@H]1[C@H]2[C@@H](OC(=O)C(C)C)[C@@](C)(OC(=O)c3cccnc3)C[C@]2(OC(C)=O)[C@@H](OC(C)=O)[C@]2(C)OC[C@]13C(=O)[C@H](OC(=O)C(C)C)[C@@H]1C[C@](C)(OC(C)=O)[C@@H]1[C@@H]23 | 8% | 19% | 30% | 8% | 57% |
| CC(=O)O[C@@H]1C[C@H]2[C@@H]([C@@H]3[C@]1(COC(=O)c1cccnc1)[C@H](OC(=O)c1ccccc1)[C@H]1[C@@H](OC(=O)C(C)C)[C@@H](C)C[C@]1(O)C(=O)[C@@]3(C)OC(C)=O)C2(C)C | 28% | 29% | 53% | 14% | 48% |
| CCC(=O)O[C@@H]1[C@@H]2[C@@H](OC(C)=O)[C@@]34CO[C@@](C)([C@H](OC(C)=O)[C@@]2(O)C[C@@H]1C)[C@@H]3[C@@H]1[C@@H](C[C@]1(C)OC(C)=O)[C@@H](OC(=O)c1ccccc1)C4=O | 19% | 21% | 45% | 12% | 54% |
| CC(=O)OC1O[C@@]2(C)[C@H](OC(=O)c3ccccc3)[C@@]3(OC(C)=O)C[C@H](C)[C@H](OC(=O)C(C)C)[C@@H]3[C@@H](OC(C)=O)[C@@]13[C@H](OC(=O)c1cccnc1)C[C@H]1[C@@H]([C@@H]23)C1(C)C (stereo not given in full) | 18% | 68% | 78% | 48% | 37% |
| CC(=O)O[C@@H]1[C@H]2[C@@H](OC(=O)C(C)C)[C@@](C)(OC(=O)c3ccccc3)C[C@]2(OC(C)=O)[C@@H](OC(C)=O)[C@]2(C)OC[C@]13C(=O)[C@H](OC(=O)C(C)C)[C@@H]1C[C@](C)(OC(C)=O)[C@@H]1[C@@H]23 | 33% | 24% | 53% | 14% | 77% |
| CCC(=O)O[C@@H]1[C@@H]2[C@@H](OC(C)=O)[C@@]34CO[C@@](C)([C@H](OC(C)=O)[C@@]2(OC(C)=O)C[C@]1(C)OC(=O)c1ccccc1)[C@@H]3[C@@H]1[C@@H](C[C@]1(C)OC(C)=O)[C@@H](OC(=O)C(C)CC)C4=O (stereo not given in full) | 20% | 31% | 52% | 16% | 64% |
| CCC(=O)O[C@@H]1[C@@H]2[C@@H](OC(=O)c3ccccc3)[C@@]3(COC(=O)C(C)C)[C@H]4[C@H](C=C[C@H]3OC(C)=O)C(C)(C)O[C@]4(C)C(=O)[C@@]2(OC(C)=O)C[C@@H]1C | 21% | 24% | 40% | 11% | 47% |
| CCCCCC(=O)O[C@@H]1[C@@H]2[C@@H](O)[C@]34CC[C@H]5[C@@H]([C@H]3[C@@](C)(OC4)[C@H](OC(C)=O)[C@@]2(O)C[C@@H]1C)C5(C)C | 30% | 40% | 55% | 19% | 69% |
| CCC(C)C(=O)O[C@H]1C(=O)[C@@]23CO[C@@](C)([C@H](OC(C)=O)[C@@]4(OC(C)=O)C[C@](C)(O)[C@H](OC(=O)C(C)C)[C@@H]4[C@H]2OC(C)=O)[C@@H]3[C@@H]2[C@H]1C[C@]2(C)OC(C)=O (stereo not given in full) | 14% | 22% | 32% | 12% | 26% |
| CCC(C)C(=O)O[C@H]1C(=O)[C@@]23CO[C@@](C)([C@H](OC(C)=O)[C@@]4(OC(C)=O)C[C@](C)(OC(=O)c5ccccc5)[C@H](OC(=O)C(C)C)[C@@H]4[C@H]2OC(C)=O)[C@@H]3[C@@H]2[C@H]1C[C@]2(C)OC(C)=O (stereo not given in full) | 26% | 30% | 40% | 14% | 70% |
| CC(=O)OC[C@@]12[C@H](OC(=O)c3ccccc3)[C@H]3[C@@H](OC(=O)C(C)C)[C@@H](C)C[C@]3(OC(C)=O)C(=O)[C@@]3(C)OC(C)(C)[C@@H](C=C[C@H]1OC(C)=O)[C@H]23 | 26% | 24% | 43% | 13% | 61% |
| CCC(=O)O[C@@H]1[C@@H]2[C@@H](OC(C)=O)[C@@]34CO[C@@](C)([C@H](OC(C)=O)[C@@]2(OC(C)=O)C[C@]1(C)O)[C@@H]3[C@@H]1[C@@H](C[C@]1(C)OC(C)=O)[C@@H](OC(=O)C(C)CC)C4=O (stereo not given in full) | 11% | 20% | 33% | 8% | 24% |
| CC(=O)O[C@@H]1C=C[C@H]2[C@@H]3[C@]1(COC(=O)C(C)C)[C@H](OC(=O)c1ccccc1)[C@H]1[C@@H](OC(=O)C(C)C)[C@@H](C)C[C@]1(O)C(=O)[C@@]3(C)OC2(C)C | 21% | 33% | 46% | 20% | 54% |
| CCC(C)C(=O)O[C@H]1C(=O)[C@@]23CO[C@@](C)([C@H](OC(C)=O)[C@@]4(OC(C)=O)C[C@](C)(OC(=O)c5cccnc5)[C@H](OC(=O)C(C)C)[C@@H]4[C@H]2OC(C)=O)[C@@H]3[C@@H]2[C@H]1C[C@]2(C)OC(C)=O (stereo not given in full) | 23% | 54% | 82% | 20% | 69% |
